Tests used:
[1] = target: T1, Kir3.1/Kir3.4 (Homo sapiens) (UniProt P48549+P48544); test: Activation of GIRK1/4 (unknown origin) transfected in HEK293 cells at 20 uM after 4 mins by thallium flux-based fluorescence assay relative to ML297; type: cell-based
How it was run: (§1)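 Single-concentration thallium flux in HEK-293 cells stably expressing GIRK1/GIRK2 or GIRK1/GIRK4, loaded with 0.5 μM Thallos-AM for ~60 min at room temperature. 20 μM compound in 0.2% DMSO/HEPES-buffered HBSS (pH 7.4) added, followed 4 min later by a Tl2SO4 bicarbonate stimulus. Read-out is the slope of F/F0 after stimulus, vehicle-subtracted, expressed relative to reference activator.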

[2] = target: T2, Kir3.1/Kir3.2 (Homo sapiens) (UniProt P48549+P48051); test: Activation of GIRK1/2 (unknown origin) transfected in HEK293 cells at 20 uM after 4 mins by thallium flux-based fluorescence assay relative to ML297; type: cell-based; how it was run: as §1
[3] = target: T1, Kir3.1/Kir3.4 (Homo sapiens); test: Activation of GIRK1/4 (unknown origin) by cell-based thallium flux assay relative to control
How it was run: (§2)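 Loaded with 0.5 μM Thallos-AM for ~60 min at room temperature in HEPES-buffered HBSS pH 7.4. Compounds (11-point, threefold dilutions) added 4 min before a thallium sulfate/bicarbonate stimulus. Fluorescence read at 1 Hz, F/F0 minus vehicle, slope after stimulus. Potency from triplicates. Efficacy normalised to reference activator set at 100%.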

Kir3.1/Kir3.4 [4] = target: T3, Kir3.1/Kir3.4 (Homo sapiens, UniProt P48544+P48549); test: Activation of GIRK1/4 (unknown origin) by cell-based thallium flux assay; how it was run: as §2
T3 sequence (P48549 whole entry): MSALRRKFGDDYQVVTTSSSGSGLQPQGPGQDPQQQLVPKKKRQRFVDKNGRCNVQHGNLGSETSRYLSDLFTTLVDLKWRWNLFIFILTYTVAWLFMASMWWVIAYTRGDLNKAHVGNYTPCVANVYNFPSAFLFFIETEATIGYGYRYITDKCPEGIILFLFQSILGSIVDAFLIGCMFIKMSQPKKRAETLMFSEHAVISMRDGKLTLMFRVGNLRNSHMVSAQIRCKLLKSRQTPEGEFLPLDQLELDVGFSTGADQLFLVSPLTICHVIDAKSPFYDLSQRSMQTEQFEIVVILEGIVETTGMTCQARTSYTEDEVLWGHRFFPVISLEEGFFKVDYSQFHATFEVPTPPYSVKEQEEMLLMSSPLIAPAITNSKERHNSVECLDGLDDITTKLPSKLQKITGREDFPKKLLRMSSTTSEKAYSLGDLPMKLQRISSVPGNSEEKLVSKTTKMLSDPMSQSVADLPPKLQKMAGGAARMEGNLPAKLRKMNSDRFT
T3 sequence (P48544 whole entry): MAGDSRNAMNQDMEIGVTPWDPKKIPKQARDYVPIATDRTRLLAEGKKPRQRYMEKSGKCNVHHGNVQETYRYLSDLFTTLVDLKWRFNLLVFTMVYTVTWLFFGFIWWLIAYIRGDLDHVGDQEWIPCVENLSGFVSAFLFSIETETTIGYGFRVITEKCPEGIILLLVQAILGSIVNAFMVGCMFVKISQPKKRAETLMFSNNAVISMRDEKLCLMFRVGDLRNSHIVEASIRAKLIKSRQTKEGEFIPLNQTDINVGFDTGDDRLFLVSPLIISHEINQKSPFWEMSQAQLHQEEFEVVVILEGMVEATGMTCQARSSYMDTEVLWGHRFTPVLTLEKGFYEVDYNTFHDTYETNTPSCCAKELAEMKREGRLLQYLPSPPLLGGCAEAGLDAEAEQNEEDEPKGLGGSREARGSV

Kir3.1/Kir3.2 [5] = target: T4, Kir3.1/Kir3.2 (Homo sapiens, UniProt P48051+P48549); test: Activation of GIRK1/2 (unknown origin) by cell-based thallium flux assay
T4 sequence (P48549 whole entry): T3 sequence (P48549 whole entry)
T4 sequence (P48051 whole entry): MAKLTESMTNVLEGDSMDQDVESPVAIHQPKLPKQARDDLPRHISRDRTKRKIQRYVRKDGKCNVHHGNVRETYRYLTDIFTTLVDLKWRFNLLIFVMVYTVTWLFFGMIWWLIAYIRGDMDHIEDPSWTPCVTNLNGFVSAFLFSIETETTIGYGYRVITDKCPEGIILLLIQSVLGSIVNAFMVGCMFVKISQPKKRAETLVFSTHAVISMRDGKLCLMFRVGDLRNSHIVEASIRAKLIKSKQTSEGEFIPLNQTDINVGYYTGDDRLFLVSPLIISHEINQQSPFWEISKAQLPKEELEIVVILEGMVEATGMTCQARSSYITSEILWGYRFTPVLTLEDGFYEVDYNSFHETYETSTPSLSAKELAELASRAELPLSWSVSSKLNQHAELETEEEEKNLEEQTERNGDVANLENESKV
How it was run: (§3)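 Loaded with 0.5 μM Thallos-AM for ~60 min at room temperature in HEPES-buffered HBSS pH 7.4. Fluorescence read at 1 Hz, F/F0 minus vehicle, slope after stimulus. Potency from triplicates. Efficacy normalised to reference activator set at 100%.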

[6] = target: T2, Kir3.1/Kir3.2 (Homo sapiens); test: Activation of GIRK1/2 (unknown origin) by cell-based thallium flux assay relative to control; how it was run: as §2
Kir3.1/Kir3.4 [7] = target: T3, Kir3.1/Kir3.4; test: Activation of GIRK1/4 (unknown origin) transfected in HEK293 cells after 4 mins by thallium flux-based fluorescence assay; type: cell-based; how it was run: as §2
Kir3.1/Kir3.2 [8] = target: T4, Kir3.1/Kir3.2; test: Activation of GIRK1/2 (unknown origin) transfected in HEK293 cells after 4 mins by thallium flux-based fluorescence assay; type: cell-based; how it was run: as §3
Kir3.1/Kir3.4 [9] = target: T3, Kir3.1/Kir3.4; test: Activation of recombinant human GIRK1/4 expressed in Xenopus oocytes by two-electrode voltage clamp method; type: cell-based, Oocyte
Kir3.1/Kir3.2 [10] = target: T4, Kir3.1/Kir3.2; test: Activation of recombinant human GIRK1/2 expressed in Xenopus oocytes by two-electrode voltage clamp method; type: cell-based, Oocyte

SMILES | Efficacy [1] | Efficacy [2] | EC50 (Kir3.1/Kir3.4 [7]) | EC50 (Kir3.1/Kir3.2 [8]) | other results
CC(C)(C)c1cccc(NC(=O)Cc2ccccc2Cl)c1 | 76% | 44% |  |  | 
Cc1ccc(NC(=O)Cc2ccccc2Cl)cc1S(=O)(=O)N(C)C |  |  |  |  | Efficacy [3]: 104%; EC50 (Kir3.1/Kir3.4 [4]): 1.1 µM; EC50 (Kir3.1/Kir3.2 [5]): 1.1 µM; Efficacy [6]: 110%
Cc1ccc(NC(=O)Cc2ccc(F)cc2)cc1S(=O)(=O)N(C)C |  |  |  |  | Efficacy [3]: 108%; EC50 (Kir3.1/Kir3.4 [4]): 5.2 µM; EC50 (Kir3.1/Kir3.2 [5]): 3.6 µM; Efficacy [6]: 107%
Cc1ccc(NC(=O)Nc2ccccc2Cl)cc1S(=O)(=O)N(C)C | 106% | 94% | 6.8 µM | 2.7 µM | 
CN(C)S(=O)(=O)c1cccc(NC(=O)Cc2ccc(Cl)cc2)c1 |  |  |  |  | Efficacy [3]: 64%; EC50 (Kir3.1/Kir3.4 [4]): 2.2 µM; EC50 (Kir3.1/Kir3.2 [5]): 2.3 µM; Efficacy [6]: 71%
C[C@@H]1O[C@@H](O[C@H]2[C@H](Oc3cc(O)c4c(c3)O[C@H](c3ccc(O)cc3)CC4=O)O[C@H](CO)[C@@H](O)[C@@H]2O)[C@H](O)[C@H](O)[C@H]1O [NARINGIN] |  |  |  |  | EC50 (Kir3.1/Kir3.4 [9]): > 100 µM; EC50 (Kir3.1/Kir3.2 [10]): > 100 µM
Cc1cccc(NC(=O)Cc2ccccc2Cl)c1 |  |  | > 10 µM | > 10 µM | 
O=C(Cc1ccccc1Cl)Nc1ccc(C(F)(F)F)cc1 | 20% |  | 2.1 µM | > 10 µM | 
Cc1ccc(NC(=O)Nc2ccccc2F)cc1S(=O)(=O)N(C)C | 72% | 111% | 7.8 µM | 3.9 µM | 
O=C(Cc1ccccc1Cl)Nc1ccc(Cl)cc1 |  |  | > 10 µM | > 10 µM | 
CN(C)S(=O)(=O)c1cccc(NC(=O)Cc2ccccc2Cl)c1 |  |  |  |  | Efficacy [3]: 123%; EC50 (Kir3.1/Kir3.4 [4]): 1.6 µM; EC50 (Kir3.1/Kir3.2 [5]): 3.3 µM; Efficacy [6]: 55%
Cc1ccc(NC(=O)Nc2ccc(C(F)(F)F)cc2)cc1S(=O)(=O)N(C)C |  | 26% | > 10 µM | 1.5 µM | 
O=C(Cc1ccccc1Cl)Nc1cccc(Cl)c1 | 22% |  |  | > 10 µM | 
O=C(Cc1ccccc1Cl)Nc1cc(Cl)cc(C(F)(F)F)c1 |  |  | > 10 µM | > 10 µM | 
Cc1ccc(NC(=O)Cc2ccccc2Br)cc1S(=O)(=O)N(C)C |  |  |  |  | Efficacy [3]: 114%; EC50 (Kir3.1/Kir3.4 [4]): 1.6 µM; Efficacy [6]: 108%
O=C(Cc1ccccc1Cl)Nc1ccc(Cl)c(C(F)(F)F)c1 | 17% |  |  | > 10 µM | 

More lines, main results first:

Efficacy [1] | Efficacy [2] | EC50 (Kir3.1/Kir3.4 [7]) | EC50 (Kir3.1/Kir3.2 [8]) | SMILES | other results
55% | 89% | 1.8 µM | 1.1 µM | Cc1ccc(NC(=O)Nc2cccc(F)c2)cc1S(=O)(=O)N(C)C | 
 |  | > 10 µM | > 10 µM | CS(=O)(=O)c1cc(NC(=O)Cc2ccccc2Cl)ccc1F | 
104% | 101% | 5.6 µM | 1.7 µM | COc1ccc(NC(=O)Nc2ccc(C)c(S(=O)(=O)N(C)C)c2)cc1 | 
119% |  |  | > 10 µM | O=C(Cc1ccccc1Cl)Nc1cccc(OC(F)F)c1 | 
 |  | > 10 µM | > 10 µM | COc1ccc(OC)c(NC(=O)Nc2ccc(C)c(S(=O)(=O)N(C)C)c2)c1 | 
29% | 83% |  |  | Cc1ccc(NC(=O)Nc2cccc(C#N)c2)cc1S(=O)(=O)N(C)C | 
115% | 91% | 6.2 µM | 2.9 µM | Cc1ccc(NC(=O)Nc2ccc(C)c(S(=O)(=O)N(C)C)c2)cc1Cl | 
100% | 94% |  |  | Cc1ccc(NC(=O)Nc2ccccc2)cc1S(=O)(=O)N(C)C | 
72% | 92% | 2.8 µM | 3.3 µM | Cc1ccc(NC(=O)Nc2ccc(Cl)cc2)cc1S(=O)(=O)N(C)C | 

Source: ChEMBL document CHEMBL2417534, “Discovery and SAR of a novel series of GIRK1/2 and GIRK1/4 activators” (Bioorg Med Chem Lett, 2013)
